Data from ChEMBL document CHEMBL3351694, “Synthesis and SAR studies of benzyl ether derivatives as potent orally active S1P₁ agonists” (Bioorg Med Chem, 2014).

Tests used:
[1] = target: Sphingosine 1-phosphate receptor 1 (Homo sapiens, UniProt P21453); test: Agonist activity at human S1P1 receptor expressed in CHOK1 cell membranes by [35S]GTPgammaS binding assay; assay type: functional, CHO-K1
Procedure, shortened: (§1)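 Membranes of CHO-K1 cells transfected with human S1P1 or S1P3. Phosphorylated compounds tested. Buffer: 50 mM HEPES pH 7.5, 100 mM NaCl, 5 mM MgCl2, 0.05 mg/mL saponin, with GDP and DTT. Started with [35S]GTPγS plus membrane, 60 min at room temperature, then filter harvest and scintillation counting. Binding expressed as % of 20 µM Sph-1-P response, blank-corrected, n = 2.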

Homo sapiens = organism: Homo sapiens; test: Selectivity index, ratio of EC50 for human S1P3 receptor to EC50 for human S1P1 receptor
[2] = target: Sphingosine 1-phosphate receptor 3 (Homo sapiens, UniProt Q99500); test: Agonist activity at human S1P3 receptor expressed in CHOK1 cell membranes by [35S]GTPgammaS binding assay; assay type: functional, CHO-K1; procedure, shortened: as §1
Chain of Sphingosine 1-phosphate receptor 3 (Q99500 whole entry): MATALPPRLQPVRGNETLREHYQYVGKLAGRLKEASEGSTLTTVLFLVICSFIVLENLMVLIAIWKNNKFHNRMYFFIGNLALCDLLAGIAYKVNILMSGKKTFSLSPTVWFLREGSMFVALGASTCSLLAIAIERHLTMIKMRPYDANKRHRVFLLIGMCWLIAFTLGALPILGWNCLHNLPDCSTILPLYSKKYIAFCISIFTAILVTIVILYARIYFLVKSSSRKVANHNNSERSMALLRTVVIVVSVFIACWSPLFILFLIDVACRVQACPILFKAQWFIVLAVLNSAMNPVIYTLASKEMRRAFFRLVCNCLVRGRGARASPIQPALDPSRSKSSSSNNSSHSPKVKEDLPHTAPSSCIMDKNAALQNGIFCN

[3] = Metabolic stability in rat hepatic microsomes assessed as parent compound remaining after 30 mins at 37 degC; assay type: ADME, microsome; details: liver microsomes
Procedure, shortened: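 Compound incubated with rat hepatic microsomes for 30 min at 37 °C; percentage of compound remaining reported.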

[4] = Half life in rat at 1 mg/kg, po; assay type: ADME, organism-based; set-up: dose 1 mg/kg, route oral; details: in vivo
Procedure, shortened: (§2)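 Single oral dose of 1.0 mg/kg parent compound in rats, n = 2 or 3. Plasma levels measured for parent and its phosphate. Cmax, AUC0-48 and T1/2 derived from plasma concentration. Half-life of phosphate taken from plasma phosphate level after dosing at 1.0 mg/kg p.o., n = 2.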

[5] = Cmax in rat at 1 mg/kg, po; assay type: ADME, organism-based; set-up: dose 1 mg/kg, route oral; details: in vivo; procedure, shortened: as §2
[6] = AUC (0 to 48 hrs) in rat at 1 mg/kg, po; assay type: ADME, organism-based; set-up: time < 48 hr, dose 1 mg/kg, route oral; details: plasma; procedure, shortened: as §2
Rattus norvegicus [7] = test: Drug level in Wistar Imamichi rat at 1 to 30 mg/kg, po; assay type: ADME, organism-based; set-up: dose 1-30 mg/kg, route oral; details: in vivo
[8] = Drug metabolism in rat plasma assessed as compound phosphorylation at 100 ug/ml at 37 degC after 3 hrs by HPLC method; assay type: ADME, cell-free; details: read-out: Drug metabolism
Procedure, shortened: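 Rat whole blood, citrate-treated, spiked with compound from 100 µg/mL DMSO stock and held 3 h at 37 °C. Methanol quench, centrifugation twice at 4 °C, reversed-phase HPLC with CH3CN/0.1% TFA gradient. Phosphorylation given as ratio of HPLC peak areas of phosphate to remaining parent.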

Rattus norvegicus [9] = test: Immunosuppressive activity in Lewis rat injected with WKAH/Hkm rat spleen cells assessed as inhibition of host versus graft reaction by measuring popliteal lymph nodes weight dosed orally at 5 mL/kg once daily for 4 successive days starting on day of spleen cell injection; assay type: functional; details: po, read-out: ID50 (the source's name)
Procedure, shortened: (§3)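 Lewis rats received 1×10^7 WKAH/Hkm splenocytes intracutaneously into both hind footpads. Syngeneic controls received Lewis splenocytes. Compound suspended in 0.5% tragacanth, given orally at 5 mL/kg once daily for 4 days from the day of cell injection; 5 rats/group. Popliteal lymph node weight gain measured relative to allogeneic control. ID50 by least squares from at least three doses.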

[10] = Half life in Lewis rat at 1 mg/kg, po; assay type: ADME, organism-based; set-up: dose 1 mg/kg, route oral; details: in vivo; procedure, shortened: as §2
Rattus norvegicus [11] = test: Induction of lymphopenia in Lewis rat assessed as reduction in lymphocyte numbers at 0.1 mg/kg, po after 4 hrs by automatic hemacytometry relative to untreated control; assay type: functional; set-up: scale not given: the % may be the effect or the level left
Procedure, shortened: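 Male Lewis rats, 5 weeks old, 5 per group, given saline vehicle or 0.1 mg/kg compound orally. EDTA blood drawn before and 4 h after dosing. Lymphocytes counted by automatic hemacytometer; untreated rats also counted.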

Rattus norvegicus [12] = test: Immunosuppressive activity in Lewis rat injected with WKAH/Hkm rat spleen cells assessed as inhibition of host versus graft reaction by measuring popliteal lymph nodes weight dosed orally at 1 mg/kg once daily for 4 successive days starting on day of spleen cell injection; assay type: functional; details: route oral; procedure, shortened: as §3

Chain of Sphingosine 1-phosphate receptor 1 (P21453 whole entry): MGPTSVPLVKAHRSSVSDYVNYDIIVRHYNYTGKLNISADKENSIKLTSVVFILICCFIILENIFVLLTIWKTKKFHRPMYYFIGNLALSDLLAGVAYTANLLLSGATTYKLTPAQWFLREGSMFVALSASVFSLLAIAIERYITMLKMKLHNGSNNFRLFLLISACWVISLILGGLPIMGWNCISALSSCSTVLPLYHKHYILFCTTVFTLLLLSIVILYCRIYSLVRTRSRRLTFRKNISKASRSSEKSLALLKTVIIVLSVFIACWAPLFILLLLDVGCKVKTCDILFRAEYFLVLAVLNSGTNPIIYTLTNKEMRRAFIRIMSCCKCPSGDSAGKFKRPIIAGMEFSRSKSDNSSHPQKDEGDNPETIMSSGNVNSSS

EC50 [1] [µM]	Ratio EC50 (Homo sapiens)	EC50 [2] [µM]	remaining at 0.5 h [3] [%]	half-life [4] [h]	Cmax [5] [ng/mL]	AUC(0-t) at 48 h [6] [ng·h/mL]	metabolised at 3 h, 100 ug/ml [8] [%]	SMILES	also measured
0.0065	> 3080	> 20						Cc1ccc(CCCC(=O)c2cc(C)c(COC[C@@](C)(N)COP(=O)(O)O)cc2C)cc1	
			> 100					CCCCCCCCc1ccc(CC[C@](N)(CO)COP(=O)(O)O)cc1 [FTY720-P]	
0.0023	5220	12						CCc1cc(C(=O)CCCc2ccc(C)cc2)ccc1COC[C@@](C)(N)COP(=O)(O)O	
0.004	55	0.22	86	4.6	97	658		Cc1ccc(CCCC(=O)c2ccc(COC[C@@](C)(N)COP(=O)(O)O)c(Cl)c2)cc1	
0.0022	155	0.34						Cc1ccc(CCCC(=O)c2cc(C)c(COC[C@@](C)(N)COP(=O)(O)O)c(C)c2)cc1	
0.003	60	0.18	92	4.3	104	806		Cc1ccc(CCCC(=O)c2ccc(COC[C@@](C)(N)COP(=O)(O)O)c(C)c2)cc1	
			38	4.6	18	144	83.8	Cc1ccc(CCCC(=O)c2ccc(COC[C@@](C)(N)CO)c(Cl)c2)cc1.Cl	Drug uptake (Rattus norvegicus [7]): Dose-dependent effect; ED50 (Rattus norvegicus [9]): 0.39 mg/kg
			51	5.7	13	120	39.5	Cc1ccc(CCCC(=O)c2ccc(COC[C@@](C)(N)CO)cc2)cc1.Cl	half-life [10]: 7.8 h; ED50 (Rattus norvegicus [9]): 0.27 mg/kg; Activity (Rattus norvegicus [11]): 39.5%
			97					CCCCCCCCc1ccc(CCC(N)(CO)CO)cc1 [FINGOLIMOD]	half-life [10]: 32 h; ED50 (Rattus norvegicus [9]): 0.33 mg/kg; Activity (Rattus norvegicus [11]): 21%
							6	Cc1ccc(CCCC(=O)c2cc(C)c(COC[C@@](C)(N)CO)cc2C)cc1	inhibition in vivo at 1 mg/kg (Rattus norvegicus [12]): 11%
							13.9	CCc1cc(C(=O)CCCc2ccc(C)cc2)ccc1COC[C@@](C)(N)CO	inhibition in vivo at 1 mg/kg (Rattus norvegicus [12]): 10%
0.019	> 1050	> 20						Cc1ccc(CCCC(=O)c2ccc(COC[C@@](C)(N)COP(=O)(O)O)cc2C)cc1	
0.0028	21	0.06						Cc1ccc(CCCC(=O)c2ccc(COC[C@@](C)(N)COP(=O)(O)O)c(F)c2)cc1	
0.007	29	0.2	92	7.8	72	799		Cc1ccc(CCCC(=O)c2ccc(COC[C@@](C)(N)COP(=O)(O)O)cc2)cc1	
			36	4.1	34	200	38.4	Cc1ccc(CCCC(=O)c2ccc(COC[C@@](C)(N)CO)c(C)c2)cc1.Cl	Drug uptake (Rattus norvegicus [7]): Dose-dependent effect; ED50 (Rattus norvegicus [9]): 0.43 mg/kg
